Consider six molecules from ChEMBL document CHEMBL1152851, “Synthesis, cytotoxicity and effects of some 1,2,4-triazole and 1,3,4-thiadiazole derivatives on immunocompetent cells” (Eur J Med Chem, 2009).

Data set [1] is described as follows: Stimulation of immune response in pretreated thymocytes isolated from Graffi myeloid tumor bearing hamster assessed as migration area after 16 hrs by indirect agarose technique. To be noted: cricetinae, thymocyte. The data set is classed as cell-based. The gist of the method: (§1)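 Cells came from treated tumor-bearing hamsters: spleen cells, thymocytes or blood lymphocytes. They were loaded into 3-mm wells cut in an agarose monolayer in 50 mm Petri dishes and kept 16 h at 37 °C, 5% CO2. The migration area was then measured. The migration index (LIF) is the ratio of experimental to control migration area. Values are means of three experiments.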

Data set [2] in a line: Stimulation of immune response in pretreated thymocytes isolated from Graffi myeloid tumor bearing hamster assessed as ratio of migration area of experimental cells to control cells after 16 hrs by indirect agarose technique. Type of data set: cell-based. To be noted: cricetinae, thymocyte. The gist of the method:
as §1

Data set [3] can be described thus: Stimulation of immune response in pretreated thymocytes isolated from Graffi myeloid tumor bearing hamster assessed as rosette formation. Type of data set: cell-based. To be noted: cricetinae, thymocyte.
A short description of data set [4]: Stimulation of immune response in pretreated thymocytes isolated from Graffi myeloid tumor bearing hamster assessed as number of plaque forming cells after 24 hrs […]. Type of data set: cell-based. To be noted: cricetinae, thymocyte.
The subject of data set [5] is PBL. Nature of the data set: Stimulation of immune response in pretreated PBL isolated from Graffi myeloid tumor bearing hamster assessed as migration area after 16 hrs by indirect agarose technique. The data set is classed as cell-based. To be noted: cricetinae. The gist of the method: as §1
Data set [6] concerns PBL. Briefly: Stimulation of immune response in pretreated PBL isolated from Graffi myeloid tumor bearing hamster assessed as ratio of migration area of experimental cells to control cells after 16 hrs by indirect agarose technique. The data set is classed as cell-based. To be noted: cricetinae. Put shortly: as §1
Data set [7] relates to PBL. Nature of the data set: Stimulation of immune response in pretreated PBL isolated from Graffi myeloid tumor bearing hamster assessed as rosette formation. To be noted: cricetinae. Type of data set: cell-based.
Data set [8] concerns PBL. Nature of the data set: Stimulation of immune response in pretreated […] isolated from Graffi myeloid tumor bearing hamster assessed as number of plaque forming cells after 24 hrs […]. The data set is classed as cell-based. To be noted: cricetinae.
The subject of data set [9] is PBL. Briefly: Cytotoxicity against solid form of Graffi myeloid tumor bearing hamster PBL after 24 hrs by trypan blue assay. Type of data set: cell-based. To be noted: Cricetinae. Put shortly:
(§2)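 Thymocytes and peripheral blood lymphocytes came from sexually mature hamsters bearing solid Graffi myeloid tumor. Compounds were made up at 0.5 mg/ml in DMSO, and this stock was diluted 1:10, 1:100, 1:1000 and 1:100,000. Equal volumes of cells and dilution were mixed and held 24 h at 37 °C in humidified 5% CO2. Survival was scored by 0.2% trypan blue exclusion under the microscope, and IC50 was derived.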

Data set [10] concerns PBL. Nature of the data set: Cytotoxicity against PBL isolated from solid form of Graffi myeloid tumor bearing hamster pretreated at 0.5 mg/ml, ip for 5 days measured after 24 hrs by trypan blue assay. To be noted: Cricetinae. The gist of the method:
(§3)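 Tumor-bearing hamsters first received compound at 0.5 mg/ml i.p. Thymocytes or blood lymphocytes were isolated five days later. These were exposed in vitro to serial dilutions of a DMSO stock (5 mg/ml) for 24 h at 37 °C, 5% CO2, then scored with 0.2% trypan blue. Each IC50 is the mean of three parallel samples in three independent experiments.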

Data set [11] is described as follows: Cytotoxicity against solid form of Graffi myeloid tumor bearing hamster thymocytes after 24 hrs by trypan blue assay. The data set is classed as cell-based. To be noted: cricetinae, thymocyte. Put shortly: as §2
The nature of data set [12]: Cytotoxicity against thymocytes isolated from solid form of Graffi myeloid tumor bearing hamster pretreated at 0.5 mg/ml, ip for 5 days measured after 24 hrs by trypan blue assay. To be noted: cricetinae, thymocyte. The gist of the method:
as §3

Data set [13] can be described thus: Stimulation of immune response in pretreated spleen cells isolated from Graffi myeloid tumor bearing hamster assessed as migration area after 16 hrs by indirect agarose technique. To be noted: cricetinae. The data set is classed as cell-based. Put shortly: as §1
The nature of data set [14]: Stimulation of immune response in pretreated spleen cells isolated from Graffi myeloid tumor bearing hamster assessed as rosette formation. Type of data set: cell-based. To be noted: cricetinae.
Data set [15] is described as follows: Stimulation of immune response in pretreated spleen cells isolated from Graffi myeloid tumor bearing hamster assessed as number of plaque forming cells after 24 hrs by modified agar-plate method. Type of data set: cell-based. To be noted: cricetinae. Put shortly: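 Plaque-forming (haemolysin-producing B) cells were counted by the Cunningham–Szenberg method. Cells from treated tumor-bearing hamsters were mixed with complement and sheep red blood cells and loaded into chambers. Haemolytic zones were counted per 10⁶ lymphocytes. Values are means of three experiments, compared against cells from control animals.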

Data set [16] can be described thus: Stimulation of immune response in pretreated spleen cells isolated from Graffi myeloid tumor bearing hamster assessed as ratio of migration area of experimental cells to control cells after 16 hrs by indirect agarose technique. The data set is classed as cell-based. To be noted: cricetinae. Put shortly:
as §1

The nature of data set [17]: Cytotoxicity against pretreated spleen cells isolated from Graffi myeloid tumor bearing hamster assessed as full lysis. Type of data set: cell-based. To be noted: cricetinae.

Take `Nn1c(-c2cc3c(s2)CCCC3)n[nH]c1=S`: the Activity in data set [1] is reported as 1024 mm2; in data set [3] it was “Not Active”; in data set [4] it was 7250; in the data set on PBL [5], 1800 mm2; in the data set on PBL [7], “Not Active”; in the data set with PBL [8], 5869. Further, the values for the Activity in data set [13], in data set [14] and in [15] were 1286 mm2, “Not Active” and 3920, respectively. The Ratio is given as 0.532 in [2] and 1.654 with PBL [6]. Further, the IC50 (as a rule, the concentration at which inhibition is half-maximal) was determined as 2670 nM in the data set on PBL [9], 140 nM with PBL [10], 2200 nM in data set [11] and 12 nM in data set [12].

With `CCn1c(-c2cc3c(s2)CCCC3)n[nH]c1=S`, the Activity in data set [1] was 997 mm2; in [3], “Not Active”; in [4], 5287; in the data set on PBL [7], “Not Active”; in the data set with PBL [8], 4992; in [13], 1823 mm2. The Activity result in data set [14] is “Not Active”; in data set [15], 3700. Further, the Ratio in [2] is recorded as 0.518; in the data set on PBL [6], 0.001; in data set [16], 0. The concentration for half-maximal inhibition (IC50) in the data set on PBL [9] worked out at 1810 nM; in the data set on PBL [10], 290 nM; in data set [11], 120 nM; in [12], 460 nM.

For `Nn1c(-c2ccc(-c3ccccc3)s2)n[nH]c1=S`, the Activity in data set [1] is 1836 mm2; in data set [3] it was “Not Active”; in data set [4], 19200; with PBL [7], “Not Active”; with PBL [8] it was 19920; in data set [13] it was 2332 mm2. Besides, the Activity result in data set [14] was “Not Active”; in data set [15] it was 4700. Also, the Ratio in data set [2] was 0.954. Further, the IC50 in the data set on PBL [10] stood at 12 nM; in data set [11], 240 nM; in data set [12] it was 0.001 nM.

For the molecule `CCNC(=S)NNC(=O)c1ccc(-c2ccccc2)s1`, the Activity is given as 202 mm2 in data set [1]; “Not Active” in data set [3]; 7800 in [4]; “Not Active” in the data set on PBL [7]; 5200 in the data set with PBL [8]; 822 mm2 in data set [13]. For the same molecule, the Activity entry in data set [14] was “Not Active”; in [15] it was 2010. Also, the Ratio in [2] was 0.104. Also, the IC50 with PBL [9] stood at 1640 nM; in the data set on PBL [10] it was 320 nM; in [11], 2100 nM; in data set [12] it was 3500 nM.

Turning to `CCNC(=S)NNC(=O)c1cc2c(s1)CCCC2`, the Activity in data set [1] is given as 146 mm2; in data set [3] it was “Not Active”; in [4] it was 2040; in the data set with PBL [7], “Not Active”; in the data set with PBL [8] it was 768; in data set [17], “Toxic”. Further, the Activity entry in data set [14] is on record as “Not Active”. Moreover, the Ratio in [2] was 0.08. The IC50 was found to be 14 nM in the data set with PBL [10] and 110 nM in data set [11].

Take `CCNc1nnc(-c2cc3c(s2)CCCC3)s1`: the Activity was 1118 mm2 in data set [1]; “Not Active” in [3]; 15300 in [4]; “Not Active” with PBL [7]; 14288 in the data set on PBL [8]; 1788 mm2 in [13]. The Activity result in [14] was “Not Active”; in data set [15] it was 3928. Besides, the Ratio in data set [2] was determined as 0.581. The half-inhibitory concentration (IC50) with PBL [9] was 320 nM; in the data set on PBL [10], 410 nM; in [11], 260 nM; in data set [12], 0.0052 nM.
